# Compound activity: PubChem, several laboratories
# Most compounds without a hit are left out; they make up all but 3.6% or so of the library.
# ZTA counter: blocks Epstein-Barr virus ZTA, an EBNA-1 counter-screen; ZTA-DNA binding, fluorescence polarization; inhibition, % at 11 µM; 0.15% of 320,000 active; in the data active means inhibition above about 33%
# Target sequence (P03206 whole entry, looked up): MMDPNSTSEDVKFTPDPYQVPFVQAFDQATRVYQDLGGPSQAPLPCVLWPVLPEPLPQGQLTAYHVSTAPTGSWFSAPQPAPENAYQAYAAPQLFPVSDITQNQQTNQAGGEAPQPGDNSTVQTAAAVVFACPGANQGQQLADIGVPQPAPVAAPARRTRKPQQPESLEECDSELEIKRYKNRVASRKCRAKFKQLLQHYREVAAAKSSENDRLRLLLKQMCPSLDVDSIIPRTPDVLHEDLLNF
# EBNA-1 inhibitor: EBNA-1 DNA-binding inhibitors, primary screen, biochemical, fluorescence polarization | inhibition, % at 14.8 µM | 0.34% of 300,000 active; in the data active means inhibition above about 28%
# NS3 helicase inh: inhibitors of HCV NS3 helicase, primary screen, biochemical, Cy5 molecular beacon fluorescence; NS3 helicase DNA unwinding; inhibition, % at 10.9 µM; 0.56% of 290,000 active;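 active means inhibition above the mean of all tested compounds plus 3 SD, set per campaign, cut at about 35% in these data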;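 further: 0% = DMSO wells and 100% = thioflavine S control wells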
#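 assay system = NS3 helicase fragment of HCV | buffer or medium = MOPS pH 6.5, MgCl2, DTT, Tween20, BSA | timing = 60 min unwinding reaction at 25 °C after ATP addition | signal = Cy5 beacon fluorescence read at start and 1 h | read-out basis = % inhibition of unwinding | control set = low DMSO, high thioflavine S at 110 µM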
# FID counter: compounds displacing fluorescent DNA intercalator, primary screen, artefact control for HCV NS3 helicase inhibitor project, biochemical, FID fluorescence; DNA fluorescent intercalator displacement; inhibition, % at 7.9 µM; 0.17% of 290,000 active; in the data active means inhibition above about 37%;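 further: 0% = vehicle and 100% = reference compound; higher means more ethidium bromide displaced from hairpin DNA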
# FGF22 binding-1: binders of human FGF22 protein, primary screen, FGF22 synaptogenesis inhibitor project, biophysical, thermal shift, single point; Fibroblast growth factor 22 (Homo sapiens), Q9HCT0; recombinant FGF22 thermal shift, SYPRO orange fluorescence; percent of sucrose octasulfate shift, DMSO zero; activity (Tm shift, normalised), % at 9.99 µM; 1.5% of 340,000 active; AID 651658, 2012;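 active means mean Tm shift, scaled 0 neutral to 100 positive control, at about 1.3% or above, every replicate too, limit read from the data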
# Target sequence (Q9HCT0 whole entry, looked up): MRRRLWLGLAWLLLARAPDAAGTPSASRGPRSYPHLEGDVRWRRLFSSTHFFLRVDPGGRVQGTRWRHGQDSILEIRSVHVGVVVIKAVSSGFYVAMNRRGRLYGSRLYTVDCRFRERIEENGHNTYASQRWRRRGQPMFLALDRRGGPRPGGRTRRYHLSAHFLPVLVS
# NR3A LBD binder: binders of NR3A ligand-binding domain, primary screen, biophysical, differential scanning fluorimetry, uHTS. NR3A LBD differential scanning fluorimetry, Tm shift; 0% = protein alone, 100% = glycine-bound protein. Tm shift relative to glycine control, % at 25 µM. 2.5% of 340,000 active;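 active means melting temperature shift of at least 10% of the positive control shift, at one fixed dose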
# FGF22 binding-2: binders of human FGF22 protein, dose response, FGF22 synaptogenesis inhibitor project, biophysical, thermal shift, cherry-pick retest; recombinant FGF22 thermal shift, SYPRO orange fluorescence; thermal shift activity, °C (ΔTm) at 38 µM; shares compounds with FGF22 binding-1; 2% of 1,000 active; AID 720646, 2013;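 active means fitted rise in melting shift crosses a set limit at or below the top valid dose tested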
# TSA no protein: compound-only thermal shift signal without protein, dose response, artefact control for FGF22 binder project, biochemical, cherry-picked samples, RT-PCR instrument; shares compounds with FGF22 binding-1; compound-only SYPRO orange thermal shift counter-screen, no protein; AID 743019, 2013; AC50, µM (series often up to 38 µM); 2% of 1,000 active;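 active means rising signal whose fitted curve reaches the 0.54 level within the top valid dose, showing a melting point, actives reach about 13 µM in these data; inactive means the rest, including activity in the opposite direction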; further: value is where the raw curve crosses a fixed level and not half-maximal
# Starred values were filed as active, the others as inactive; i = inactive; · = no result given; [ ] = dose if it differs, or a comment.
SMILES,ZTA counter,EBNA-1 inhibitor,NS3 helicase inh,FID counter,FGF22 binding-1,NR3A LBD binder,FGF22 binding-2,TSA no protein
C[C@H]1CN([C@@H](C)CO)C(=O)c2cc(C3=CCCC3)cnc2O[C@H]1CN(C)C(=O)C1CCC1,·,·,·,·,0,·,·,·
N#Cc1c(SCC(=O)Nc2nc3ccccc3s2)sc2c(O)cc(=O)[nH]c12,-20,·,·,·,1,5,·,·
O=C(C[C@H]1CC[C@H]2[C@@H](COC[C@@H](O)CN2C(=O)C2CC2)O1)NCc1ccncc1,·,·,·,·,6.3*,·,0.012[42 µM],i
COc1ccc(CCC(=O)Nc2ccc3c(c2)OCO3)cc1,-13,-10,1,-6,0,-2,·,·
C[C@H]1CN([C@@H](C)CO)C(=O)c2cc(NS(=O)(=O)c3cn(C)cn3)ccc2O[C@H]1CN(C)Cc1ccccc1,·,·,·,·,24*,·,-0.038,i
O=C(C[C@H]1CC[C@@H]2[C@H](COC[C@@H](O)CN2Cc2nccs2)O1)NCc1ccccc1F,·,·,·,·,6.6*,·,0.048[42 µM],i
C[C@@H]1CN([C@H](C)CO)C(=O)Cc2cc(NC(=O)Nc3cccc4ccccc34)ccc2O[C@H]1CN(C)Cc1ccccc1,·,·,·,·,-1,·,·,·
N#C[C@@H]1[C@@H](c2ccccc2C2=CCCCC2)[C@@H](CO)N1S(=O)(=O)c1ccccc1,·,·,·,·,0,·,·,·
COCC(=O)N1[C@@H]2c3cccc(=O)n3C[C@@H]2[C@@H](CO)[C@@H]1C(=O)NCc1ccccc1,·,·,·,·,0,·,·,·
Cc1ccc(NC(=O)NNC(=O)c2cc3ccccc3cc2O)c(C)c1,13,9,15,-19,0,-2,·,·
O=C(NCc1ccc(Cl)cc1)c1n[nH]c([N+](=O)[O-])c1Cl,-11,-1,16,-8,4.2*,-4,0.34,i
COc1ccc(Cn2c(O)c(C=Nc3ccccc3)c3ccccc3c2=O)cc1,6,3,4,-13,0,-17,·,·
CO[C@H]1CC[C@@H]2CCN(C)C(=O)C[C@@H](c3ccccc3)CN(C)C(=O)c3cc(C#N)ccc3OC[C@@H]1O2,·,·,·,·,0,·,·,·
CCOC(=O)CSC1=Nc2ccccc2C2=NC(CC(=O)NCc3ccccc3)C(=O)N12 (configuration not stated),-2,2,11,-24,·,-1,·,·
CCc1ccc(N2CC(C(=O)OCC(=O)Nc3ccc(C(C)=O)cc3)CC2=O)cc1 (configuration not stated),-1,·,·,·,1.9*,2,-0.51,i
O=C(Nc1ccc(Cl)cc1)Nc1ccccc1C(=O)O,0,-2,14,-2,·,2,·,·
Cc1ccccc1C(=O)Nc1nnc(S(=O)(=O)N2CCCCC2)s1,-3,2,-1,-16,17*,-10,0.005,i
Cc1ccc(CCNc2ncnc(Cl)c2N)cc1,·,·,·,·,1.7*,8,-0.12,i
CNC(=O)c1cccnc1Nc1cccc(C(F)(F)F)c1,15,-3,-3,-2,0,-3,·,·
COc1ccc(NC(=O)N[C@@H]2CC[C@@H](CCNS(=O)(=O)c3cccc(Cl)c3)O[C@@H]2CO)cc1,·,·,·,·,-1,·,·,·
COc1ccc(N2C(=O)C(CC(=O)Nc3ccccc3)N(Cc3ccc4c(c3)OCO4)C2=O)cc1 (configuration not stated),0,7,8,-3,1.4*,3,0.043,i
CNC(=O)c1[nH]cnc1C(=O)Nc1ccc(Cl)cc1,6,7,-18,-4,0,3,·,·
O=C(CN1CCOCC1)Nc1ccc(OC(F)(F)F)cc1,-11,-1,0,3,0,-3,·,·
